The values below come from ChEMBL document CHEMBL3784976 (J Med Chem, 2016).

For series [1], the target named is Adenosine receptor A3 (Homo sapiens) (UniProt P0DMS8). Put plainly: Displacement of [125I]AB-MECA from human recombinant adenosine A3 receptor expressed in HEK293 cells assessed as remaining radioligand binding at 10 uM after 120 mins by scintillation counting method relative to control. The format is cell-based. (In general: Loss of bound radioactivity is the signal in a displacement assay; it reports binding, not function.)

The target of series [2] is Substance-P receptor (Homo sapiens) (UniProt P25103). The series is described as follows: Displacement of [125I]-Substance P LYS3 from NK1 receptor in human U373MG cells assessed as remaining radioligand binding at 10 uM after 60 mins by scintillation counting method relative to control. The format is cell-based. The settings on record: U-373MG ATCC.
The target of series [3] is Histamine H1 receptor (Homo sapiens) (UniProt P35367). The series is described as follows: Displacement of [3H]pyrilamine from human recombinant histamine H1 receptor expressed in HEK293 cells assessed as remaining radioligand binding at 10 uM after 60 mins by scintillation counting method relative to control. It counts as cell-based.
In series [4] the target is Kappa-type opioid receptor (Rattus norvegicus) (UniProt P34975). Put plainly: Displacement of [3H]U-69593 from rat recombinant kappa opioid receptor expressed in CHO cells assessed as remaining radioligand binding at 10 uM after 60 mins by scintillation counting method relative to control. The format is cell-based.
For series [5], the target named is Transient receptor potential cation channel subfamily A member 1 (Homo sapiens, UniProt O75762). Put plainly: Antagonist activity at human TRPA1 expressed in tetracycline-inducible T-REx expression system transfected CHO cells assessed as inhibition of AITC-induced Ca2+ influx preincubated for 2 mins followed by AITC addition measured for 2 mins by Fluo-4 dye based FLIPR assay. The format is cell-based.

The target in series [6] is Transient receptor potential cation channel subfamily A member 1 (Rattus norvegicus, UniProt Q6RI86). The series is described as follows: Antagonist activity at rat TRPA1 expressed in tetracycline-inducible T-REx expression system transfected CHO cells assessed as inhibition of AITC-induced Ca2+ influx preincubated for 2 mins followed by AITC addition measured for 2 mins by Fluo-4 dye based FLIPR assay. It counts as cell-based.

Series [7] can be described thus: Apparent intrinsic clearance in rat liver microsomes. It counts as ADME. The settings on record: read-out: CLH(app). (In general: Liver microsomes are a subcellular fraction often used to study metabolism.)
A short description of series [8]: Apparent intrinsic clearance in human liver microsomes. It counts as ADME. The settings on record: read-out: CLH(app).
Series [9] addresses Urotensin-2 receptor (Homo sapiens) (UniProt Q9UKP6). Put plainly: Displacement of [125I]urotensin-2 from human recombinant urotensin-2 receptor expressed in CHO cells assessed as remaining radioligand binding at 10 uM after 120 mins by scintillation counting method relative to control. The format is cell-based.
The target of series [10] is Muscarinic acetylcholine receptor M1 (Homo sapiens) (UniProt P11229). The series is described as follows: Displacement of [3H]pirenzepine from human recombinant muscarinic M1 receptor expressed in CHO cells assessed as remaining radioligand binding at 10 uM after 60 mins by scintillation counting method relative to control. It counts as cell-based.
The target of series [11] is Histamine H3 receptor (Homo sapiens) (UniProt Q9Y5N1). Put plainly: Displacement of [3H]Na-Me-histamine from human recombinant histamine H3 receptor expressed in CHO cells assessed as remaining radioligand binding at 10 uM after 60 mins by scintillation counting method relative to control. It counts as cell-based.
In series [12] the target is Cannabinoid receptor 1 (Homo sapiens) (UniProt P21554). The series is described as follows: Displacement of [3H]CP-55940 from human recombinant CB1 receptor expressed in CHO cells assessed as remaining radioligand binding at 10 uM after 120 mins by scintillation counting method relative to control. The format is cell-based.
Series [13] addresses D(3) dopamine receptor (Homo sapiens) (UniProt P35462). The series is described as follows: Displacement of [3H]methyl-spiperone from human recombinant dopamine D3 receptor expressed in CHO cells assessed as remaining radioligand binding at 10 uM after 60 mins by scintillation counting method relative to control. The format is cell-based.
Series [14] is described as follows: AUC (infinity) in rat at 30 mg/kg, po. It counts as ADME, organism-based. Further details: dose 30 mg/kg, time infinity, route oral. The settings on record: in vivo. An outline of the steps:
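Rat oral PK at 30 mg/kg (10 mg/kg for one analogue) in 1% Tween 80/2% HPMC/97% water with methanesulfonic acid, pH 2.2.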

In series [15] the target is Transient receptor potential cation channel subfamily V member 1 (Homo sapiens, UniProt Q8NER1). The series is described as follows: Antagonist activity at human TRPV1 expressed in CHO cells assessed as inhibition of capsaicin-induced Ca2+ influx up to 10 uM preincubated for 2.5 mins followed by capsaicin addition measured for 1 min by luminescence assay. It counts as cell-based.

The target in series [16] is Cytochrome P450 2D6 (Homo sapiens, UniProt P10635). Put plainly: Inhibition of CYP2D6 in human liver microsomes using dextromethorphan as substrate by LC-MS/MS analysis in presence of NADPH. The format is ADME.
For series [17], the system named is Rattus norvegicus. Put plainly: Antinociceptive activity in po dosed Harlan Sprague-Dawley rat assessed as inhibition of AITC-induced paw flinches pretreated for 1 hr followed by AITC injection measured for 1 min post injection. It counts as functional, organism-based. The essentials:
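Rats were dosed orally with vehicle (2% HPMC/1% Tween-80) or antagonist at 1, 3, 10 or 30 mg/kg. After 1 h, 0.1% AITC was injected into the left ventral hind paw. Flinching was recorded over the first minute post-injection. Unbound plasma concentrations were measured at 1 h (n = 8 per dose).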

Series [18] relates to Plasma. The series is described as follows: Unbound plasma concentration in Harlan Sprague-Dawley rat model of AITC-induced flinching at 3 mg/kg, po at 1 hr. The format is ADME, organism-based. The settings on record: in vivo. The essentials: (§1)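 Rats were given vehicle (2% HPMC/1% Tween-80) or compound orally at 1, 3, 10 or 30 mg/kg. After 1 h, 0.1% AITC was injected into one left ventral hind paw, and nocifensive flinching was recorded over the first minute. Unbound plasma concentration was measured at 1 h, n = 8 per dose. In vivo IC50/IC90 came from the exposure–response relationship across individual animals.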

Series [19] in a line: Ratio of unbound plasma concentration in Harlan Sprague-Dawley rat model of AITC-induced flinching at 1 mg/kg, po to IC50 for rat TRPA1 expressed in tetracycline-inducible T-REx expression system transfected CHO cells by 45Ca2+ uptake assay. The format is ADME, organism-based. The settings on record: in vivo. The essentials: (§2)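 Rats dosed orally at 1, 3, 10 or 30 mg/kg in 2% HPMC/1% Tween-80 vehicle. After 1 h, unbound plasma concentration measured (n = 8 per dose), intraplantar AITC (0.1%) given and flinching scored over the first minute. Unbound concentration divided by in vitro rat TRPA1 45Ca2+ IC50.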

A short description of series [20]: Ratio of unbound plasma concentration in Harlan Sprague-Dawley rat model of AITC-induced flinching at 30 mg/kg, po to IC50 for rat TRPA1 expressed in tetracycline-inducible T-REx expression system transfected CHO cells by 45Ca2+ uptake assay. The format is ADME, organism-based. The settings on record: in vivo. An outline of the steps:
as §2

Series [21] concerns Rattus norvegicus. Put plainly: In vivo inhibition of TRPA1 in Harlan Sprague-Dawley rat model of AITC-induced flinching assessed as unbound plasma concentration based IC50. It counts as functional, organism-based. An outline of the steps:
as §1

Series [22] concerns Rattus norvegicus. The series is described as follows: In vivo inhibition of TRPA1 in Harlan Sprague-Dawley rat model of AITC-induced flinching assessed as unbound plasma concentration based IC90. It counts as functional. An outline of the steps:
as §1

The species entered for series [23] is Rattus norvegicus. Put plainly: Displacement of [3H]nitrendipine from L-type calcium channel dihydropyridine binding site in rat cerebral cortex assessed as remaining radioligand binding at 10 uM after 90 mins by scintillation counting method relative to control. The format is tissue-based.
Series [24] addresses Histamine H2 receptor (Homo sapiens) (UniProt P25021). Put plainly: Displacement of [125I]APT from human recombinant histamine H2 receptor expressed in CHO cells assessed as remaining radioligand binding at 10 uM after 120 mins by scintillation counting method relative to control. The format is cell-based.

pIC50: −log10 of the molar value. Activity calls are given as the source filed them. The calls are words filed in the database; no cut-off is given here. Bounds are passed on as bounds.

Cytochrome P450 2D6, sequence (P10635 whole entry): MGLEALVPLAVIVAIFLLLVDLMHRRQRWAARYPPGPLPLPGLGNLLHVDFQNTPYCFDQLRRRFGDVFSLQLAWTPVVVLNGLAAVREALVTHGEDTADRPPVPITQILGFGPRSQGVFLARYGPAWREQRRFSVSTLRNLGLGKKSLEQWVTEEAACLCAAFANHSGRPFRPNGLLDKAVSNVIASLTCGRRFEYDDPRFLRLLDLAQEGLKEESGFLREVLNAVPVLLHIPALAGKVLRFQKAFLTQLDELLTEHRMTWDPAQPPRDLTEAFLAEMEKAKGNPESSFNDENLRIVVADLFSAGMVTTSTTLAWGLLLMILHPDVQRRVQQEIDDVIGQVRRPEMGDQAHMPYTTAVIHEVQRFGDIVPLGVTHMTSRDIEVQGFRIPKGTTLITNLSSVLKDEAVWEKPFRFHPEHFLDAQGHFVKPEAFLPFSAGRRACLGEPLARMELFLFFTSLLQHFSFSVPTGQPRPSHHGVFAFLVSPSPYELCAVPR
D(3) dopamine receptor (Homo sapiens), sequence (P35462 whole entry): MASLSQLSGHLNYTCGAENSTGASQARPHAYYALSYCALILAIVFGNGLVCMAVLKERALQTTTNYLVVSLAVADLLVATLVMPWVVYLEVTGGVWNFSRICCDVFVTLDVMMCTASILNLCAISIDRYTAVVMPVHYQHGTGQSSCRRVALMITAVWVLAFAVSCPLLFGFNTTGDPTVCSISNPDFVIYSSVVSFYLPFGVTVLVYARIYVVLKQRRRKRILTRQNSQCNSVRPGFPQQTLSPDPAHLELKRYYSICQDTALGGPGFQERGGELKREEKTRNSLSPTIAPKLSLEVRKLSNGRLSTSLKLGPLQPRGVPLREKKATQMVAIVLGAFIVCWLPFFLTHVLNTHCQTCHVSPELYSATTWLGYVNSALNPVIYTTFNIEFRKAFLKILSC
Transient receptor potential cation channel subfamily A member 1 (Rattus norvegicus, UniProt Q6RI86), sequence (Q6RI86 whole entry): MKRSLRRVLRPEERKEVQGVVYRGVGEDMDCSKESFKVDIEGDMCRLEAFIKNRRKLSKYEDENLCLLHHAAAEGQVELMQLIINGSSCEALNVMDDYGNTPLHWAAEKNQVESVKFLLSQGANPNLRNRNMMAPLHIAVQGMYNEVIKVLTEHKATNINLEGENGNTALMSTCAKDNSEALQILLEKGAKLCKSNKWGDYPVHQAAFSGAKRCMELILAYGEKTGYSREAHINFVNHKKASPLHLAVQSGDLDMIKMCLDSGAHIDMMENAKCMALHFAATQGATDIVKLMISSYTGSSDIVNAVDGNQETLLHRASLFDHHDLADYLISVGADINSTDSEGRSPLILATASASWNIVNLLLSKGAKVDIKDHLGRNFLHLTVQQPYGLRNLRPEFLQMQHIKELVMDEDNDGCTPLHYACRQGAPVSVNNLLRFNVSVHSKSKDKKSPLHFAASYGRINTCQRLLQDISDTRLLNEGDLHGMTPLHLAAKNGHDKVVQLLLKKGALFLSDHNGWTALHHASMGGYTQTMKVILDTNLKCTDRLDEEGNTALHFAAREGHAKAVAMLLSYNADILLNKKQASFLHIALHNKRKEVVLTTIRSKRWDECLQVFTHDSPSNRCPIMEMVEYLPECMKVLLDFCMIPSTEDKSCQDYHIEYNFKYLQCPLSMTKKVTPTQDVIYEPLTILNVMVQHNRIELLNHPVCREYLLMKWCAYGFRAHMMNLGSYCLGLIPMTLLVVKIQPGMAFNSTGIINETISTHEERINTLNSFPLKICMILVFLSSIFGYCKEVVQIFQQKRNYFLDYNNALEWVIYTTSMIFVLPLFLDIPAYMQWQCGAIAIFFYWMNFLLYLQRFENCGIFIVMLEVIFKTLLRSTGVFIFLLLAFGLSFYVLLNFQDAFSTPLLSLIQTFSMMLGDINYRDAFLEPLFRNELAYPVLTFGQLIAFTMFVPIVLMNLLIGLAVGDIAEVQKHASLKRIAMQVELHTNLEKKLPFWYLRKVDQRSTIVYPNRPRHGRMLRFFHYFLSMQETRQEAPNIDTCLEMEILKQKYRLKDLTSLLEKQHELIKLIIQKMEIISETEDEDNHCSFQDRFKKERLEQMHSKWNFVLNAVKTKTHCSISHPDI
Histamine H2 receptor (Homo sapiens), sequence (P25021 whole entry): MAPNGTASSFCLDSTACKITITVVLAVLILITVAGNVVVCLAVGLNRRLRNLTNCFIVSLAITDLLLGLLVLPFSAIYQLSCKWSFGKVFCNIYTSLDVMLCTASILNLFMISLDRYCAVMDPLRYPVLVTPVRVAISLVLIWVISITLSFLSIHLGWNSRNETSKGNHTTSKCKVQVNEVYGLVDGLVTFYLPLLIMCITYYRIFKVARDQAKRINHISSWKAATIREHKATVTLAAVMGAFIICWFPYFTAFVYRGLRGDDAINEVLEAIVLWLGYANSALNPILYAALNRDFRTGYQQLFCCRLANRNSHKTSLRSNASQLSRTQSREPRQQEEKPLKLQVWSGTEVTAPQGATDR
Transient receptor potential cation channel subfamily V member 1, sequence (Q8NER1 whole entry): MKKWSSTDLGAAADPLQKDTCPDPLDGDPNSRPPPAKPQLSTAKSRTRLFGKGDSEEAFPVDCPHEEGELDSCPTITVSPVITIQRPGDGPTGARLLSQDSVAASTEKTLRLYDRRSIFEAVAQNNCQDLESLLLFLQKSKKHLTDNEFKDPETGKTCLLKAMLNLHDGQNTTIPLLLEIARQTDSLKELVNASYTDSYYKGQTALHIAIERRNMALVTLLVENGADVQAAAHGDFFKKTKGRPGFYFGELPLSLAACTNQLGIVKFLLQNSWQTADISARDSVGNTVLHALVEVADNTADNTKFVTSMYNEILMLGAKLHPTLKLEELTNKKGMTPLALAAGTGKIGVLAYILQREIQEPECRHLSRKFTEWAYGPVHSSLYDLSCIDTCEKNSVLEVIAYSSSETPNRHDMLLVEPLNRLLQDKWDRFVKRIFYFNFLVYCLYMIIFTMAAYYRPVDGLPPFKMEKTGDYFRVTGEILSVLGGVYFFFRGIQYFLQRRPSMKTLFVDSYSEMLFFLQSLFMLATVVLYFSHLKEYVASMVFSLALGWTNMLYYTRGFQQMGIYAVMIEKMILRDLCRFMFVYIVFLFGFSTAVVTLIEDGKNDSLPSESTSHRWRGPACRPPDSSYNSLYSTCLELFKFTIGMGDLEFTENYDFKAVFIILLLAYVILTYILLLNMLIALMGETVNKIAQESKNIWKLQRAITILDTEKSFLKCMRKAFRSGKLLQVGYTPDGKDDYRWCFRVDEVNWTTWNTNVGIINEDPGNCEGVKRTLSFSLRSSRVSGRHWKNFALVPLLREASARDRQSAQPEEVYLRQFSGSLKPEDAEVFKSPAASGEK
Cannabinoid receptor 1 (Homo sapiens), sequence (P21554 whole entry): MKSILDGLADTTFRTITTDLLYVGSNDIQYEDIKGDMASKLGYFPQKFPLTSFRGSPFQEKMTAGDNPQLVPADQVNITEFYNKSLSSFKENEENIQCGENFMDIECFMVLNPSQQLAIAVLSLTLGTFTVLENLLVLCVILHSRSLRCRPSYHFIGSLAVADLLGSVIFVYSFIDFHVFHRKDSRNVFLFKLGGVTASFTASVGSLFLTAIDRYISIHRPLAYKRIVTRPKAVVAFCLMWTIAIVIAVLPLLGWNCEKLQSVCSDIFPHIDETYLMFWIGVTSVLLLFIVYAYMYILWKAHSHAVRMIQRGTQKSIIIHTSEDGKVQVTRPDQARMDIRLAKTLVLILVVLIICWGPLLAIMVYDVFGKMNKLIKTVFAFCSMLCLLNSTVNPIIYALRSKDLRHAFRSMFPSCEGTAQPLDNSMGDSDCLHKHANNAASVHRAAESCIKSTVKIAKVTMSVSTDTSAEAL
Substance-P receptor (Homo sapiens), sequence (P25103 whole entry): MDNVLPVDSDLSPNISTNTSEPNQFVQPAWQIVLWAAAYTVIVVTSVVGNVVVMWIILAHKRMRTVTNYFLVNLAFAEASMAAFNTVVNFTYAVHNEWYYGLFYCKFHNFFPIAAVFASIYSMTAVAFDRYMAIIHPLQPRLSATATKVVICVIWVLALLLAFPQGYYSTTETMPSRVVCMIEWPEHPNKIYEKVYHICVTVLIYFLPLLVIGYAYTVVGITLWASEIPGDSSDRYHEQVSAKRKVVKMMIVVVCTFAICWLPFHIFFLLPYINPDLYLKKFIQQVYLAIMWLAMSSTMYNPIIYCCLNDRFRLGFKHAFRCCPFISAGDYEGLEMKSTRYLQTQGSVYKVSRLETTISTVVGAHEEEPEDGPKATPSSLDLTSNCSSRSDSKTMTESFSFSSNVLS
Histamine H3 receptor (Homo sapiens), sequence (Q9Y5N1 whole entry): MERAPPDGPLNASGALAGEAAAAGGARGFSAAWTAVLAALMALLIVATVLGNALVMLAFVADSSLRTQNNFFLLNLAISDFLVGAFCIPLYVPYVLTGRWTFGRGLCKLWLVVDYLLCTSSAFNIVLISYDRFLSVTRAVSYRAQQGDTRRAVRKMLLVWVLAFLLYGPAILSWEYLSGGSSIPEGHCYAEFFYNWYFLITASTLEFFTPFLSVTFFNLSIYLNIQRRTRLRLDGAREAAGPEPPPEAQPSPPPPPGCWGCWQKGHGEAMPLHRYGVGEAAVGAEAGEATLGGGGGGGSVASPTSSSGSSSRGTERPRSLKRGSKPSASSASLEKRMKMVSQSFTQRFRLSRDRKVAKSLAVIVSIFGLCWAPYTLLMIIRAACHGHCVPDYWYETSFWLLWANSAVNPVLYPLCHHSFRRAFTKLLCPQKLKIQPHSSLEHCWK
Adenosine receptor A3 (Homo sapiens), sequence (P0DMS8 whole entry): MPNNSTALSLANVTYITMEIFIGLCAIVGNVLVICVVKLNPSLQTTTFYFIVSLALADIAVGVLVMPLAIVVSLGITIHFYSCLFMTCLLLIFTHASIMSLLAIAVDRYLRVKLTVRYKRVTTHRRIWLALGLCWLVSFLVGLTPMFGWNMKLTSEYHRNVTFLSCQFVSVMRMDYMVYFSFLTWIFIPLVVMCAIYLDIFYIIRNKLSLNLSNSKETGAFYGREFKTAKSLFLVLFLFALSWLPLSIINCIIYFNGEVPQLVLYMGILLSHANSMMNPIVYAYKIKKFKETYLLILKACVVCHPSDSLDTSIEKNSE

By pIC50 is commonly meant the negative decadic logarithm of the IC50, by convention in mol/L. What is called AUC(0-inf) is the area under the concentration-time curve extrapolated to infinity. A high value points to high exposure. By IC90 is commonly meant the point of the concentration-response curve where the effect stands at 90%. Regarding `Cn1cnc2ncn(Cc3nc(CCc4ccc(Cl)cc4)no3)c(=O)c21`, the Activity in series [1], in series [2], in series [3], in series [4], in [9] and in series [10] was over 77% throughout. Further, the Activity in [11], in [12], in series [13], in series [23] and in series [24] was over 77% each time. For the same molecule, the pIC50 is 7.70 in series [5], 7.70 in series [6], under 4.57 in series [16] and 6.46 in [21]. In addition, the microsomal CLint in [7] is 41 µL/min/mg; in series [8] it was under 14 µL/min/mg. Further, in series [14], the AUC(0-inf) was 19.8 µM·h. Moreover, the inhibition result in series [15] was “inactive”. Also, the inhibition result in [17] is “Dose-dependent effect”. In series [18], the “Cp(f)” value was found to be 190 nM. In addition, the Ratio is given as 0.72 in series [19] and 30.3 in [20]. The concentration for an effect of 90% (IC90) in series [22] is 1.7 µM.
